Measurements from article PMC7201918 (The Journal of Experimental Medicine, 2020).

Columns and labels:
[1] = system: GM-CSF (Csf2fl/fl:R26CreERT2 mice); assay: EAE with tamoxifen-induced GM-CSF deletion; type: in vivo, mouse; conditions: tamoxifen by oral gavage after EAE onset in Csf2fl/fl:R26CreERT2 mice; n = 12 mice
[2] = system: WT mouse BM neutrophils; assay: SOCS mRNA expression by real-time PCR in BM neutrophils; type: cell-based; conditions: purified mouse BM neutrophils, 100 ng/ml GM-CSF, later time points
[3] = system: human blood neutrophils and monocytes; assay: Immunoblotting of pSTAT5 and CIS in human blood neutrophils and monocytes; type: cell-based; conditions: GM-CSF stimulation
Method in brief: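 Blood neutrophils and monocytes from healthy human donors were treated with GM-CSF. pSTAT5, CIS and β-actin were immunoblotted from RIPA lysates (protease and phosphatase inhibitors, BCA-normalized) run on 4–12% Bis-Tris gels and detected by chemiluminescence. One experiment representative of three.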

[4] = system: CIS−/− BM neutrophils; assay: Immunoblot of JAK-STAT/MAPK/Akt phosphorylation in WT or CIS−/− BM neutrophils; type: cell-based, mouse
Method in brief: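 Ly6G-selected bone marrow neutrophils (≥95% pure) were primed with GM-CSF (100 ng/ml) for 3 h, washed, and held in cytokine-free medium for various times. Cells were lysed in RIPA buffer containing protease and phosphatase inhibitors, and loading was normalized by BCA assay. Lysates were separated on 4–12% Bis-Tris gels, transferred to PVDF, and detected by chemiluminescence. One of three independent experiments.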

[5] = system: CD131 (GM-CSFRβ) on BM neutrophils; assay: Flow-cytometric analysis of CD131; type: cell-based, mouse; conditions: CIS−/− compared with WT neutrophils from 50:50 chimeric mice; n = 4 mice
Method in brief: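 Surface CD131 was measured by flow cytometry on bone marrow neutrophils from WT:CIS−/− (50:50) chimeric mice. Cells were analysed naive (t0) and after stimulation with recombinant G-CSF or GM-CSF (100 ng/ml). n = 4 mice pooled from two independent experiments.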

[6] = system: WT or CIS−/− BM neutrophils; type: cell-based, mouse; conditions: for cleaved caspase-3 induction upon cytokine withdrawal: G-CSF: WT and CIS−/− neutrophils, GM-CSF: CIS−/− relative to WT; for Mcl-1 expression: WT and CIS−/− neutrophils, G-CSF or GM-CSF preconditioning
Method in brief: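 Purified bone marrow neutrophils were exposed to recombinant G-CSF or GM-CSF (100 ng/ml) for 3 h, then replenished with cytokine-free medium for the indicated times. RIPA lysates with protease and phosphatase inhibitors were BCA-normalized. They were resolved on 4–12% Bis-Tris gels, blotted to PVDF, and developed by HRP chemiluminescence.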

[7] = system: BM neutrophils from WT and CIS−/− mice; assay: CXCL2 and CCL3 secretion by BM neutrophils; type: cell-based, mouse; conditions: CIS−/− vs WT neutrophils, GM-CSF for 24 h; n = 3 mice
[8] = system: CCRL2 on BM neutrophils; assay: Flow-cytometric analysis of CCRL2 surface expression on BM neutrophils; type: cell-based, mouse; conditions: CIS−/− vs WT neutrophils; n = 3 mice
[9] = system: BM monocytes from WT and CIS−/− mice; assay: Differentiation of BM monocytes into CD11c+ GM-Macs; type: cell-based, mouse; conditions: CIS-deficient relative to WT monocytes; n = 4 mice
Method in brief: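 Monocytes were purified from bone marrow by anti-CD115 magnetic positive selection (>95% purity). They were cultured with recombinant GM-CSF at 100 ng/ml in RPMI 1640 with antibiotics and 10% heat-inactivated FCS for the indicated times. The frequency of CD11c+ GM-Macs was determined by flow cytometry. n = 4 mice pooled from two independent experiments.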

[10] = system: BM monocytes from WT and CIS−/− mice; assay: Chemokine; type: cell-based, mouse; conditions: 8 h after GM-CSF stimulation, n = 3 mice
Method in brief: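 Bone marrow monocytes from WT and CIS−/− mice were isolated by anti-CD115-biotin/anti-biotin microbead positive selection (>95% purity). They were stimulated with recombinant GM-CSF at 100 ng/ml for 8 h in RPMI 1640 with antibiotics and 10% heat-inactivated FCS. Ccl17 and Ccl22 mRNA was measured by real-time PCR, normalized to Gapdh. n = 3 mice, one experiment.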

[11] = system: WT and CIS−/− BM neutrophils; assay: RNASeq of BM neutrophils after GM-CSF stimulation; type: cell-based, mouse; conditions: GM-CSF 100 ng/ml
Method in brief: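 Neutrophils were FACS-sorted from WT and CIS−/− bone marrow (PI– CD3– CD19– CD115– CD11b+ Ly6G+; 99–100% purity). They were left unstimulated or stimulated with recombinant GM-CSF at 100 ng/ml for 4 h and 24 h. RNA libraries underwent single-end 75 bp sequencing on a NextSeq 500 (~20 million reads per sample), and reads were quality-checked with fastqc.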

[12] = system: WT and CIS−/− BM eosinophils; assay: Generation of eosinophils from BM cells in IL-5; type: cell-based, mouse; conditions: IL-5 for 3 d, n = 3 mice
[13] = system: eosinophils; conditions: ref Burnham et al., 2013; Matsumoto et al., 1997; Yoshimura et al., 1995; cited from earlier work
[14] = system: IL-18; conditions: cited from earlier work
[15] = system: synovial cell cultures; conditions: exogenous IL-18, synovial cell cultures; ref Gracie et al., 1999; cited from earlier work

With `CC/C(=C(\c1ccccc1)c1ccc(OCCN(C)C)cc1)c1ccccc1` [tamoxifen] the “progression of EAE” value [1] was “inhibited the progression of EAE”.

In the case of GM-CSF: recombinant GM-CSF (100 ng/ml), the “persistence of SOCS mRNA induction” value [2] is reported as “only Cish mRNA levels were sustained at later time points”, the “CIS induction and STAT5 phosphorylation” value [3] is reported as “CIS induction and STAT5 phosphorylation” and the “STAT5 activation, later time points” value ([4]; CIS−/− vs WT neutrophils, 100 ng/ml GM-CSF, 2 h after stimulation) is reported as “prolonged expression of STAT5 activation at later time points”. The “JAK2-STAT5 activation after cytokine withdrawal” value ([4]; GM-CSF-primed (3 h) then washed CIS−/− neutrophils) was “Extended JAK2-STAT5 activation”, the “STAT3 and Akt dephosphorylation after cytokine withdrawal” value ([4]; GM-CSF-primed (3 h) then washed, WT vs CIS−/− neutrophils) was “kinetics of STAT3 and Akt dephosphorylation were similar” and the “p38 MAPK and SAPK/JNK activation after cytokine withdrawal” value ([4]; GM-CSF-primed then washed CIS−/− neutrophils) was “prolonged activation of p38 MAPK and SAPK/JNK”. The “cell surface GM-CSFRβ expression after stimulation” value [5] was “higher cell surface GM-CSFRβ expression”, the A1/Bfl-1 induction ([6]; BM neutrophils) was “selectively induced the pro-survival protein A1/Bfl-1” and the “A1/Bfl-1 level upon cytokine withdrawal” value ([6]; CIS−/− neutrophils upon GM-CSF withdrawal) was “sustained for a longer period”. The “cleaved caspase-3 induction upon cytokine withdrawal” value [6] was “delayed induction of cleaved caspase-3”, the Mcl-1 expression [6] was “no difference in the expression of prosurvival Mcl-1 protein” and the “CXCL2 and CCL3 secretion” value [7] was “secreted higher levels of CXCL2 and CCL3 chemokines”. The “cell surface CCRL2 expression” value [8] was “enhanced cell surface CCRL2 expression”, the “differentiation into GM-Macs” value [9] was “accelerated differentiation into GM-Macs” and the “chemokine production by monocytes” value [10] was “produced higher levels of chemokines”. For the same molecule, the “gene expression change, 24 h” value ([11]; CIS−/− neutrophils, 24 h) was “extensive transcriptional changes” and the “gene expression change, 4 h” value ([11]; CIS−/− vs WT neutrophils, 4 h) was “little difference in gene expression”.

In the case of “IL-5: cytokine signaling through the common β chain”, the eosinophil numbers [12] is given as “greater numbers” and the “Cish expression in eosinophils” value [13] is given as “can induce Cish expression”.

For “IL-18: IL-1 family member; exogenous IL-18”, the “effect on CIA, exogenous IL-18” value ([14]; ref Gracie et al., 1999) is listed as “prime CIA” and the “secretion of GM-CSF (along with nitric oxide, TNF, and IFN-γ)” value [15] is listed as “promote the secretion of GM-CSF”.

B1: IL-18–binding protein: endogenous inhibitor of IL-18 (protein, UniProt O95998 31-194, looked up)
Interleukin-18-binding protein: TPVSQTTTAATASVRSTKDPCPSQPPVFPAAKQCPALEVTWPEVEVPLNGTLSLSCVACSRFPNFSILYWLGNGSFIEHLPGRLWEGSTSRERGSTGTQLCKALVLEQLTPALHSTNFSCVLVDPEQVVQRHVVLAQLWAGLRATLPPTQEALPSSHSSPQQQG
In the case of B1, the “effect on CIA, IL-18 inhibition” value ([14]; ref Plater-Zyberk et al., 2001) is listed as “alleviation of CIA”.

B2: G-CSF: recombinant G-CSF (100 ng/ml) (protein, UniProt P09919 31-207, looked up)
Granulocyte …: TPLGPASSLPQSFLLKCLEQVRKIQGDGAALQEKLVSECATYKLCHPEELVLLGHSLGIPWAPLSSCPSQALQLAGCLSQLHSGLFLYQGLLQALEGISPELGPTLDTLQLDVADFATTIWQQMEELGMAPALQPTQGAMPAFASAFQRRAGGVLVASHLQSFLEVSYRVLRHLAQP
In the case of B2, the “cell surface GM-CSFRβ expression after stimulation” value [5] is reported as “no such difference”, the “cleaved caspase-3 induction upon cytokine withdrawal” value [6] is reported as “rapid induction of cleaved caspase-3” and the Mcl-1 expression [6] is reported as “no difference in the expression of prosurvival Mcl-1 protein”.
